Measurements as given in ChEMBL document CHEMBL5634162, “Cyclohexylalanine-Containing α-Helical Amphipathic Peptide Targets Cardiolipin, Rescuing Mitochondrial Dysfunction in Kidney Injury” (J Med Chem, 2024).
Calls of active or inactive are those of the source. The calls are words filed in the database; no cut-off is given here. Where a SMILES comes first, the peptide text is derived from it. Bridges are numbered along the chain shown (N, C = ends). Roman numbers before positions name the chains, in order. [ ]: non-standard residue; d: D form. The star is where a group is joined. 5TAMRA = CN(C)c1ccc2c(c1)Oc1cc(N(C)C)ccc1C21OC(=O)c2cc(C(=O)*)ccc21; Cha = N[C@@H](CC1CCCCC1)C(=O)O

Columns and labels:
Lipid bilayer = test: Binding affinity to cardiolipin-rich POPC/POPE by SPR analysis
[1] = Drug localization in mitochondria of human HeLa cells at EC50 incubated for 3 hrs by fluorescence based assay; format: ADME
HeLa [2] = test: Inhibition of H2O2-induced intracellular ROS level in human HeLa cells at EC50 incubated for […] followed by H2O2 addition measured for 10 mins by H2DCFDA probe based analysis; format: functional, cell-based; conditions: time 220.0 min
[3] = Drug uptake in CCCP-damaged mitochondria of human HeLa cells at 100 nM incubated for 3 hrs by MitoTracker probe based assay; format: ADME; conditions: 0.1 µM
Procedure, shortened: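 HeLa cells given TAMRA-labelled peptide 100 nM for 3 h with MitoTracker staining; mitochondria damaged with 20 μM CCCP (30 min) or by CCCP during time-lapse confocal imaging. Red/green Pearson r calculated.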

HeLa [4] = test: Cytoprotective activity against CCCP-induced cell death in human HeLa cells assessed as increase in cell survival measured for 4 hrs by fluorescence based analysis; format: functional
Mitochondria = test: Inhibition of CCCP -induced mitochondrial ROS generation in human HeLa cells incubated for 190 mins followed by CCCP addition measured after 90 mins by MitoSOX probe based analysis; format: functional; conditions: dose 5-20 nM
Procedure, shortened: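 HeLa cells seeded, stained 24 h later with MitoSOX 5 μM for 10 min, washed, HBSS, read on plate reader at 37 °C (Ex/Em 510/580 nm).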

HeLa [5] = test: Induction of antimycin A-reduced ATP production in human HeLa cells incubated for 3 hrs followed by antimycin A addition measured after 3 hrs by luminescence based analysis; format: functional, cell-based; conditions: dose 10-20 nM, time 6.0 hrs
Procedure, shortened: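 Cellular ATP measured by luminescence with an ATP detection kit after peptide pretreatment.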

[6] = Drug localization in lysosomes of human HeLa cells expressing endosome markers at 100 nM incubated for 3 hrs by LysoTracker probe based analysis; format: ADME, subcellular, Lysosome; conditions: 0.1 µM
Procedure, shortened: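 HeLa cells expressing early-endosome GFP marker (16 h) given TAMRA-labelled peptide 100 nM for 3 h plus LysoTracker 50 nM; confocal imaging with Pearson correlation.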

[7] = Drug localization in lysosomes of human HeLa cells at 100 nM incubated for 3 hrs in presence of CCCP by NAO probe based analysis; format: ADME, subcellular, Lysosome; conditions: 0.1 µM
Procedure, shortened: (§1)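 HeLa cells given TAMRA-labelled peptide 100 nM for 3 h and cardiolipin stained with NAO (100 nM, 1 h), with or without 20 μM CCCP for 30 min; LysoTracker 50 nM. Confocal images, Pearson r from five independent images (63×) per condition.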

[8] = Drug localization in cytosol of human HeLa cells at 100 nM incubated for 3 hrs in presence of CCCP by NAO probe based analysis; format: ADME, subcellular; conditions: 0.1 µM; procedure, shortened: as §1
[9] = Drug localization in H2O2-damaged mitochondria of human tubular epithelial cells pretreated for 3 hrs followed by H2O2 addition measured after 30 mins by fluorescence based analysis; format: ADME; conditions: epithelial cell, time 3.5 hrs
Epithelial cell [10] = test: Induction of H2O2-reduced mitochondrial membrane potential in human tubular epithelial cells at 20 to 60 nM pretreated for 3 hrs followed by H2O2 addition measured after 30 mins by fluorescence based analysis; format: functional; conditions: dose 20-60 nM
Procedure, shortened: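 hTECs given peptide 3 h then H2O2 1 mM for 30 min; TMRE 600 nM for 15 min, washed, HBSS, plate reader at 37 °C (Ex/Em 525/575 nm).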

Epithelial cell [11] = test: Induction of antimycin A-reduced ATP production in human tubular epithelial cells at 10 to 20 nM incubated for 3 hrs followed by antimycin A addition by fluorescene based analysis; format: functional; conditions: dose 10-20 nM
Epithelial cell [12] = test: Reversal of H2O2-induced mitochondrial dysfunction in human tubular epithelial cells assessed as increase in OCR level measured for 40 to 60 mins by Seahorse assay; format: functional, cell-based; conditions: dose 10-50 nM, time 40-60 min
Procedure, shortened: (§2)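 hTECs were exposed to H2O2 with peptide at 10 or 50 nM (n = 6 per group), then run on a Seahorse XFe96. OCR was read after sequential 2 μM oligomycin, 1 μM FCCP, and 0.5 μM rotenone/antimycin A. ECAR was read after 10 mM glucose, 1 μM oligomycin and 50 mM 2-DG. Glycolytic proton efflux rate was taken as glycoATP production rate.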

Epithelial cell [13] = test: Reversal of H2O2-induced mitochondrial dysfunction in human tubular epithelial cells assessed as increase in ECAR level measured for 40 to 60 mins by Seahorse assay; format: functional, cell-based; conditions: dose 10-50 nM, time 40-60 min; procedure, shortened: as §2
Epithelial cell [14] = test: Reversal of H2O2-induced mitochondrial dysfunction in human tubular epithelial cells assessed as increase in glycolytic PER level measured for 40 to 60 mins by Seahorse assay; format: functional, cell-based; conditions: dose 10-50 nM, time 40-60 min; procedure, shortened: as §2
[15] = Toxicity in C57BL/6 mouse model of colistin-induced nephrotoxicity assessed as animal survival at 1 mg/kg, ip administered once every other day measured for 7 days; format: organism-based; conditions: in vivo, 168 h, time 7 day
Procedure, shortened: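 Male C57BL/6 mice got colistin 20 mg/kg SC daily for 7 days, with peptide 1 mg/kg intraperitoneally every other day; groups of n = 5. Survival was tracked by Kaplan–Meier and compared by log-rank (Mantel–Cox) test.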

Epithelial cell [16] = test: Reversal of H2O2-induced IL-18 mRNA level in human tubular epithelial cells at 10 to 100 nM by qPCR analysis; format: functional, cell-based; conditions: dose 10-100 nM
Mus musculus [17] = test: Protection against […] C57BL/6 mouse model assessed as reduction in tubular damage at 1 mg/kg, ip administered thrice a week prior to induction of bilateral ischemia-reperfusion injury measured after 6 days by IHC analysis; format: functional, organism-based; conditions: time 6.0 day
Mus musculus [18] = test: Protection against […] C57BL/6 mouse model assessed as reduction in inflammatory cell infiltration at 1 mg/kg, ip administered thrice a week prior to induction of bilateral ischemia-reperfusion injury measured after 6 days by IHC analysis; format: functional, organism-based; conditions: time 6.0 day
Mus musculus [19] = test: Protection against […] C57BL/6 mouse model assessed as decrease in NGAL level at 1 mg/kg, ip administered thrice a week prior to induction of bilateral ischemia-reperfusion injury measured after 6 days by IHC analysis; format: functional, organism-based; conditions: time 6.0 day
Mus musculus [20] = test: Protection against […] C57BL/6 mouse model assessed as decrease in cyt C level at 1 mg/kg, ip administered thrice a week prior to induction of bilateral ischemia-reperfusion injury measured after 6 days by IHC analysis; format: functional, organism-based; conditions: time 6.0 day
Mus musculus [21] = test: Protection against […] C57BL/6 mouse model assessed as increase in SOD-1 level at 1 mg/kg, ip administered thrice a week prior to induction of bilateral ischemia-reperfusion injury measured after 6 days by IHC analysis; format: functional, organism-based; conditions: time 6.0 day
Mus musculus [22] = test: Protection against […] C57BL/6 mouse model assessed as increase in NQO-1 mRNA level at 1 mg/kg, ip administered thrice a week prior to induction of bilateral ischemia-reperfusion injury measured after 6 days by qPCR analysis; format: functional, organism-based; conditions: time 6.0 day
Mus musculus [23] = test: Protection against […] C57BL/6 mouse model assessed as decrease in serum BUN level at 1 mg/kg, ip measured after 23 hrs; format: functional, organism-based
Mus musculus [24] = test: Protection against […] C57BL/6 mouse model assessed as decrease in serum creatinine level at 1 mg/kg, ip measured after 23 hrs; format: functional, organism-based

CC(=O)N[C@@H](CC1CCCCC1)C(=O)N[C@H]1CSSC[C@@H](C(=O)N[C@@H](CCCNC(=N)N)C(N)=O)NC(=O)[C@H](CC2CCCCC2)NC(=O)[C@H](CCCNC(=N)N)NC(=O)[C@H](CCCNC(=N)N)NC(=O)[C@H](CC2CCCCC2)NC(=O)[C@H](CC(C)C)NC(=O)[C@H](CCCNC(=N)N)NC(=O)[C@@H](NC(=O)[C@H](CC2CCCCC2)NC(=O)c2ccc3c(c2)C(=O)OC32c3ccc(N(C)C)cc3Oc3cc(N(C)C)ccc32)CSSC[C@@H](C(=O)N[C@@H](CCCNC(=N)N)C(N)=O)NC(=O)[C@H](CC2CCCCC2)NC(=O)[C@H](CCCNC(=N)N)NC(=O)[C@H](CCCNC(=N)N)NC(=O)[C@H](CC2CCCCC2)NC(=O)[C@H](CC(C)C)NC(=O)[C@H](CCCNC(=N)N)NC1=O (I: Ac-[Cha]CRL[Cha]RR[Cha]CR-NH2 / II: 5TAMRA-[Cha]CRL[Cha]RR[Cha]CR-NH2; disulfide I:2-II:9, I:9-II:2)
Activity (Lipid bilayer): Active
Drug uptake [1]: 53%
inhibition (HeLa [2]): Active
Drug uptake [3]: Active
Activity (HeLa [4]): Active
inhibition (Mitochondria): Dose-Dependent Effect
Activity (HeLa [5]): Dose-Dependent Effect
Drug uptake [6]: Active
Drug uptake [7]: Active
Drug uptake [8]: Active
Drug uptake [9]: Active
Activity (Epithelial cell [10]): Active
Activity (Epithelial cell [11]): Active
Activity (Epithelial cell [12]): Dose-Dependent Effect
Activity (Epithelial cell [13]): Dose-Dependent Effect
Activity (Epithelial cell [14]): Dose-Dependent Effect
Activity [15]: Non-Toxic
Activity (Epithelial cell [16]): Active
Activity (Mus musculus [17]): Active
Activity (Mus musculus [18]): Active
Activity (Mus musculus [19]): Active
Activity (Mus musculus [20]): Active
Activity (Mus musculus [21]): Active
Activity (Mus musculus [22]): Active
Activity (Mus musculus [23]): Active
Activity (Mus musculus [24]): Active
